In ChEMBL document CHEMBL1147555, “2,3-diarylpyran-4-ones: a new series of selective cyclooxygenase-2 inhibitors” (Bioorg Med Chem Lett, 2004):

What was measured:
[1] = target: T1, Prostaglandin G/H synthase 1 (Mus musculus) (UniProt P22437); test: In vitro percentage inhibitory activity against prostaglandin G/H synthase 1 from freshly harvested mouse peritoneal macrophages at 10 ug/mL
T1 sequence (whole entry): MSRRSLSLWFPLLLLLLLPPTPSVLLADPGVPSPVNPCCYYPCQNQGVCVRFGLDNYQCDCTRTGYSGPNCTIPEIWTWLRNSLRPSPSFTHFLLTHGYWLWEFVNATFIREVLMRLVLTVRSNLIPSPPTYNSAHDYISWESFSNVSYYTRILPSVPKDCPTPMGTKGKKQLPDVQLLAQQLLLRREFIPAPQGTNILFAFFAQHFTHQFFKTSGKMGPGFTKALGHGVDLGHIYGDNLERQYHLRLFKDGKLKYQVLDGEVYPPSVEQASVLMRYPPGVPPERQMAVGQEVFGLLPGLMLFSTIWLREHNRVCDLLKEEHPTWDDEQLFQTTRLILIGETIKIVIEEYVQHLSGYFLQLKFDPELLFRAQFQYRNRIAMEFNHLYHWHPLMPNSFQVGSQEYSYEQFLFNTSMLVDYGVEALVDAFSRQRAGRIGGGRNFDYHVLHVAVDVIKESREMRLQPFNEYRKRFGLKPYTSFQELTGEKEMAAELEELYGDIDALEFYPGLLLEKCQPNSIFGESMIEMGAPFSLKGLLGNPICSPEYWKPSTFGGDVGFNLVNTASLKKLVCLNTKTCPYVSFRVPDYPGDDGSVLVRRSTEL

[2] = target: T2, Prostaglandin G/H synthase 2 (Mus musculus, UniProt Q05769); test: In vitro inhibitory activity against Prostaglandin G/H synthase 2 from freshly harvested mouse peritoneal macrophages; Not active
T2 sequence (Q05769 whole entry): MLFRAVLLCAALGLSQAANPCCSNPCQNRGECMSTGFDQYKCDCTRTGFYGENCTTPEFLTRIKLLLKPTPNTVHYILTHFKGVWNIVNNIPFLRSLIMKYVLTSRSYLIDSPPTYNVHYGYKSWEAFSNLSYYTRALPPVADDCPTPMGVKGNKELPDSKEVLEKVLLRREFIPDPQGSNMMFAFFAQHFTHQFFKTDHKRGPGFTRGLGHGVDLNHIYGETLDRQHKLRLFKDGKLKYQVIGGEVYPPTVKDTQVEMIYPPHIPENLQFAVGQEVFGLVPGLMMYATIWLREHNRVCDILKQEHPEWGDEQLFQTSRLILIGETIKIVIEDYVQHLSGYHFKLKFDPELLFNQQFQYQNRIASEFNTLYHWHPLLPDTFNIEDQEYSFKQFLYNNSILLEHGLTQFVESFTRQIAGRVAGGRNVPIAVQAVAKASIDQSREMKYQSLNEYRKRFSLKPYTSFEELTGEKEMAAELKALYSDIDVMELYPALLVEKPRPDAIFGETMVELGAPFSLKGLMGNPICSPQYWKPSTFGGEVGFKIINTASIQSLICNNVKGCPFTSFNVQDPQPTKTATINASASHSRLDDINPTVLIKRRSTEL

[3] = target: T2, Prostaglandin G/H synthase 2; test: Inhibitory activity against Prostaglandin G/H synthase 2 from freshly harvested mouse peritoneal macrophages
Rattus norvegicus [4] = test: Inhibitory effect of compound on carrageenan-induced rat paw edema administered p.o. at 10 mg/kg; format: functional; details: route oral
How it was run: (§1)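 Compound given orally; paw swelling measured and expressed as percent inhibition, five animals per group.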

Rattus norvegicus [5] = test: Inhibitory effect of compound on carrageenan-induced rat paw edema administered p.o. at 3 mg/kg; format: functional; details: route oral; how it was run: as §1
[6] = target: T3, Prostaglandin G/H synthase 2 (Mus musculus) (UniProt Q05769); test: In vitro percentage inhibition of Prostaglandin G/H synthase 2 from freshly harvested mouse peritoneal macrophages at 10 ug/ml
T3 sequence (whole entry): T2 sequence (Q05769 whole entry)

[7] = Plasma half-life in rat; format: ADME, organism-based
[8] = Maximum plasma concentration in rat; format: ADME, organism-based
[9] = Time of maximum plasma concentration in rat; format: ADME, organism-based

Row | SMILES | inhibition [1] [%] | IC50 [3] [nM] | inhibition in vivo at 10 mg/kg (Rattus norvegicus [4]) [%] | other results
1 | CS(=O)(=O)c1ccc(-c2occ(Cl)c(=O)c2-c2ccc(O)cc2)cc1 | 17 | – | – | IC50 [2]: Not Active
2 | CS(=O)(=O)c1ccc(-c2occ(Cl)c(=O)c2-c2ccc(-c3ccccc3)cc2)cc1 | 68 | 91.6 | 21 | –
3 | CCc1ccc(-c2c(-c3ccc(S(C)(=O)=O)cc3)occ(Cl)c2=O)cc1 | 14 | 720 | 4 | –
4 | CS(=O)(=O)c1ccc(-c2occ(Cl)c(=O)c2-c2ccc(-c3ccccc3)c(F)c2)cc1 | 70 | 87.9 | – | –
5 | CS(=O)(=O)c1ccc(-c2occ(Cl)c(=O)c2-c2ccccc2F)cc1 | 19 | 6310 | – | –
6 | COc1ccc(-c2c(-c3ccc(S(C)(=O)=O)cc3)occ(Cl)c2=O)cc1 | < 5 | 6860 | – | –
7 | CS(=O)(=O)c1ccc(-c2occ(Cl)c(=O)c2-c2cc(F)cc(F)c2)cc1 | < 5 | 2340 | – | –
8 | CS(=O)(=O)c1ccc(-c2occ(Cl)c(=O)c2-c2cccnc2)cc1 | < 5 | 7050 | – | –
9 | Cc1ccc(-c2c(-c3ccc(S(C)(=O)=O)cc3)occ(Cl)c2=O)cc1 | < 5 | 1760 | – | –
10 | Cc1ccc(-c2cc(C(F)(F)F)nn2-c2ccc(S(N)(=O)=O)cc2)cc1 [CELECOXIB] | – | – | 42 | inhibition in vivo at 3 mg/kg (Rattus norvegicus [5]): 29%
11 | CS(=O)(=O)c1ccc(-c2occ(Cl)c(=O)c2-c2cccc(-c3ccccc3)c2)cc1 | < 5 | – | – | IC50 [2]: Not Active
12 | CS(=O)(=O)c1ccc(-c2occ(Cl)c(=O)c2-c2ccc(F)cc2F)cc1 | 6 | 1390 | – | inhibition in vivo at 3 mg/kg (Rattus norvegicus [5]): 20%
13 | CS(=O)(=O)c1ccc(-c2oc3ccccc3c(=O)c2-c2cccnc2)cc1 | – | – | 25 | –
14 | CS(=O)(=O)c1ccc(-c2occ(Cl)c(=O)c2-c2cccs2)cc1 | < 5 | – | – | inhibition [6]: 9%
15 | CS(=O)(=O)c1ccc(-c2occ(Cl)c(=O)c2-c2cccc(Cl)c2)cc1 | < 5 | 1420 | – | –
16 | CS(=O)(=O)c1ccc(-c2occ(Cl)c(=O)c2-c2ccccc2)cc1 | < 5 | 1080 | – | –
17 | CS(=O)(=O)c1ccc(-c2occ(Cl)c(=O)c2-c2ccc(F)cc2)cc1 | < 5 | – | 33 | inhibition in vivo at 3 mg/kg (Rattus norvegicus [5]): 20%
18 | CS(=O)(=O)c1ccc(-c2occ(Cl)c(=O)c2-c2ccc(Cl)cc2)cc1 | < 5 | – | – | –
19 | CS(=O)(=O)c1ccc(-c2occ(Cl)c(=S)c2-c2ccc(F)cc2)cc1 | < 5 | 836 | – | –
20 | CS(=O)(=O)c1ccc(-c2occc(=O)c2-c2ccc(F)cc2)cc1 | < 5 | 2240 | – | –
21 | CS(=O)(=O)c1ccc(-c2occ(Cl)c(=O)c2-c2cccc(F)c2)cc1 | < 5 | 1430 | – | –
22 | COc1ccc2c(c1)c(CC(=O)O)c(C)n2C(=O)c1ccc(Cl)cc1 [INDOMETHACIN] | – | – | 42 | –
23 | CS(=O)(=O)c1ccc(-c2occ(Cl)c(=O)c2-c2ccsc2)cc1 | < 5 | 736 | 13 | –
24 | CS(=O)(=O)c1ccc(-c2occ(Cl)c(=O)c2-c2ccc(F)c(F)c2)cc1 | 20 | 1230 | 37 | half-life [7]: 3.7 h; inhibition in vivo at 3 mg/kg (Rattus norvegicus [5]): 10%; Cmax [8]: 5100 ng/mL; Tmax [9]: 4 h
25 | CS(=O)(=O)c1ccc(-c2occ(Cl)c(=O)c2-c2ccc(OCc3ccccc3)cc2)cc1 | < 5 | – | – | IC50 [2]: Not Active
